These results are taken from ChEMBL document CHEMBL4000179, “An Orally Active Bradykinin B1 Receptor Antagonist Engineered as a Bifunctional Chimera of Sunflower Trypsin Inhibitor” (J Med Chem, 2017).

One series has as its system HeLa. The series can be described thus: Cytotoxicity against human HeLa cells up to 40 uM after 24 hrs by PrestoBlue cell viability assay. It counts as cell-based.
The subject of series [1] is Mus musculus. The series can be described thus: Analgesic activity in ICR mouse assessed as increase in pain response latency at 1 mg/kg,ip measured after 10 mins by hot plate assay relative to control. Type of series: functional. In a few lines: (§1)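 Mouse hot plate test with hind paw-licking as the nociceptive end point. Peptides were given i.p. or p.o. at several doses, with phosphate-buffered saline as the control. Response latency was compared with each animal's baseline latency and expressed as percent increment in response time.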

Series [2] can be described thus: Stability of the compound assessed as pepsin (unknown origin)-mediated compound degradation at enzyme to peptide ratio of 1:50 after 6 hrs by HPLC-MS analysis. The following applies: human; for Stability: 6 h. It counts as ADME. In outline: (§2)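 Peptides were boiled at 100 °C, exposed to hydrochloride solution, or incubated with proteases for up to 6 h. Integrity was determined by HPLC and MS.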

The next series relates to Serum. The series can be described thus: Metabolic stability in human serum after 2 hrs by UPLC method. It counts as ADME, cell-free. In a few lines:
(§3)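 Peptides were incubated in human serum for up to 6 h, sampled at time points, and the intact fraction was expressed relative to 0 h. Runs were in triplicate, reported as mean ± SD.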

The nature of series [3]: Stability of the compound assessed as trypsin (unknown origin)-mediated compound degradation at enzyme to peptide ratio of 1:50 after 6 hrs by HPLC-MS analysis. Type of series: ADME. The following applies: human. In a few lines:
as §2

For series [4], the system named is Mus musculus. The series can be described thus: Analgesic activity in ICR mouse assessed as increase in pain response latency at 0.3 to 10 mg/kg administered through oral gavage 30 mins prior to test by hot plate assay relative to control. Type of series: functional. In outline: as §1
On the technique in general: Thermal pain tests record how soon the animal reacts.

Series [5] is described as follows: Stability in 0.2 M aqueous HCl after 6 hrs by HPLC-MS analysis. Type of series: physicochemical. The following applies: read-out: Stability. In outline: as §2
Series [6] in a line: Stability in pH 7 phosphate buffer at 0.1 mM at 100 degC after 6 hrs by HPLC-MS analysis. Type of series: physicochemical. Conditions: read-out: Stability. In outline:
as §2

Series [7] has as its target T1, Serine protease 1 (Bos taurus) (UniProt P00760).
T1 sequence (whole entry): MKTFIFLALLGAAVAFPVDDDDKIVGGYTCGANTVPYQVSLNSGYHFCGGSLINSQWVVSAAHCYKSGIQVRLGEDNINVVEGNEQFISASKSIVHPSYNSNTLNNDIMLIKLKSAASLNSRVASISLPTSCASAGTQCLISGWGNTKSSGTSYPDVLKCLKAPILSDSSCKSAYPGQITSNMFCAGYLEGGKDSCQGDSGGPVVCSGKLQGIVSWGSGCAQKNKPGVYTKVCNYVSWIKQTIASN
The series can be described thus: Inhibition of bovine beta-trypsin up to 100 uM using BAPNA as substrate preincubated for 15 mins followed by substrate addition measured over 60 mins by spectrometric method. In outline:
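Trypsin activity was measured at 37°C with the chromogenic substrate BAPNA (N-α-benzoyl-DL-arginine 4-nitroanilide), reading absorbance at 405 nm. […] Runs were in triplicate, reported as mean ± SD.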

Series [8] deals with Mus musculus. The series can be described thus: Analgesic activity in ICR mouse assessed as increase in pain response latency at 0.03 to 1 mg/kg,ip measured after 10 mins by hot plate assay relative to control. Type of series: functional, organism-based. In a few lines: as §1
A short description of series [9]: Metabolic stability in human serum assessed as parent compound remaining after 6 hrs by UPLC method. Conditions: read-out: Stability. Type of series: ADME, cell-free. In a few lines: as §3
Another series deals with T2, B1 bradykinin receptor (Homo sapiens, UniProt P46663).
T2 sequence (P46663 whole entry): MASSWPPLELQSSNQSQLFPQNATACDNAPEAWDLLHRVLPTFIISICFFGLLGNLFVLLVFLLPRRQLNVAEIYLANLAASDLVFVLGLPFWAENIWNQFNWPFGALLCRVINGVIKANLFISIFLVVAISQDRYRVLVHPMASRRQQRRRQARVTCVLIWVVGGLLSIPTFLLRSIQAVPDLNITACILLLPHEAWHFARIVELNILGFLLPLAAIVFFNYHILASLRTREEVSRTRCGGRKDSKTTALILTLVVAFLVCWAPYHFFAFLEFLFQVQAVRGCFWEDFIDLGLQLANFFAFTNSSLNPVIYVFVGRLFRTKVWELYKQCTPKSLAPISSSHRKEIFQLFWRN
The series can be described thus: Antagonist activity against bradykinin B1 receptor in human HeLa cells assessed as inhibition of Des-Arg9-BK-induced increase in intracellular Ca2+ level by Fluro-4 direct calcium dye based fluorescence assay. Type of series: functional, cell-based. In outline: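 HeLa cells were pre-loaded with fluo-4 Direct dye and pretreated with peptide at 0 to 10 µM. B1 agonist des-Arg9-BK (100 nM) was then added to raise intracellular Ca2+, read as fluorescence change.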

Series [10] is described as follows: Drug uptake in ICR mouse serum at 10 mg/kg, po after 4 hrs. Type of series: ADME, organism-based. The following applies: read-out: Drug uptake. In outline:
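Peptide was given orally at 10 mg/kg, and its serum concentration was measured 4 h later.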

Series [11] deals with Mus musculus. The series can be described thus: Analgesic activity in ICR mouse assessed as increase in pain response latency at 10 mg/kg administered through oral gavage 30 mins prior to test by hot plate assay relative to control. Type of series: functional. In a few lines: as §1
Another series addresses T3, Serine protease 1 (Bos taurus, UniProt P00760).
T3 sequence (P00760 whole entry): T1 sequence (whole entry)
The series can be described thus: Inhibition of bovine beta-trypsin using BAPNA as substrate preincubated for 15 mins followed by substrate addition measured over 60 mins by Dixon plot analysis.

Activity calls are given as the source filed them. No cut-off for these calls is given here. Where a SMILES comes first, the peptide text is derived from it. Bridges are numbered along the chain shown (N, C = ends).

As to `CC(C)C[C@H](NC(=O)[C@@H]1CCCN1C(=O)[C@H](CO)NC(=O)[C@H](Cc1ccccc1)NC(=O)CNC(=O)[C@@H]1CCCN1C(=O)[C@@H]1CCCN1C(=O)[C@H](CCCN=C(N)N)NC(=O)[C@@H](N)CCCCN)C(=O)O`, the Activity entry is listed as “Non-Toxic” in the series with HeLa, 201% in the series with Mus musculus [1] and less than 10% with Mus musculus [4]. Also, in series [2] (pepsin, read-out: Drug degradation), the metabolised at 6 h is greater than 50%. Besides, the Stability entry in the series with Serum is “Unstable”; in [3], “Stable”. Also, in series [5], the remaining at 6 h is greater than 80%. For the same compound, the remaining at 6 h, 100 µM in [6] was greater than 80%.

Consider `CC[C@H](C)[C@@H]1NC(=O)[C@@H]2CCCN2C(=O)[C@@H]2CCCN2C(=O)[C@H]([C@@H](C)CC)NC(=O)[C@H](CO)NC(=O)[C@H](CCCCN)NC(=O)[C@H]([C@@H](C)O)NC(=O)[C@@H]2CSSC[C@H](NC1=O)C(=O)N[C@@H](Cc1ccccc1)C(=O)N1CCC[C@H]1C(=O)N[C@@H](CC(=O)O)C(=O)NCC(=O)N[C@@H](CCCNC(=N)N)C(=O)N2`, for which the Activity result with HeLa is recorded as “Non-Toxic”. Further, the inhibition result in series [7] is “Active”. The result with Mus musculus [4] and in the series with Mus musculus [8] was inactive. Also, the remaining at 6 h in series [5] is greater than 80%. In series [6], the remaining at 6 h, 100 µM was greater than 80%.

On to `CC[C@H](C)[C@@H]1NC(=O)[C@@H]2CCCN2C(=O)[C@@H]2CCCN2C(=O)[C@H]([C@@H](C)CC)NC(=O)[C@H](CO)NC(=O)[C@H](CCCCN)NC(=O)[C@H]([C@@H](C)O)NC(=O)[C@@H](N)CSSC[C@@H](C(=O)N[C@@H](CCCCN)C(=O)N[C@@H](CCCNC(=N)N)C(=O)N2CCC[C@H]2C(=O)N2CCC[C@H]2C(=O)NCC(=O)N[C@@H](Cc2ccccc2)C(=O)N[C@@H](CO)C(=O)N2CCC[C@H]2C(=O)N[C@@H](CC(C)C)C(=O)O)NC1=O` (H-CTKSIPPICKRPPGFSPL-OH; disulfide 1-9), for which, in the series on HeLa, the Activity entry is “Non-Toxic”. For the same compound, in series [7], the inhibition entry was “Active”. The Stability result in [2] and in series [3] was “Unstable” in each case. Further, the remaining at 6 h in series [5] was greater than 80%. Further, the remaining at 6 h, 100 µM in series [6] is greater than 80%.

Take `CC(C)C[C@@H]1NC(=O)[C@@H]2CCCN2C(=O)[C@H](CO)NC(=O)[C@H](Cc2ccccc2)NC(=O)CNC(=O)[C@@H]2CCCN2C(=O)[C@@H]2CCCN2C(=O)[C@H](CCCNC(=N)N)NC(=O)[C@H](CCCCN)NC(=O)[C@@H](NC(=O)[C@H](CCCNC(=N)N)NC(=O)CN)CSSC[C@@H](C(=O)N[C@@H](Cc2ccccc2)C(=O)N2CCC[C@H]2C(=O)N[C@@H](CC(=O)O)C(=O)O)NC1=O` (H-GRCKRPPGFSPLCFPD-OH; disulfide 3-13): the Activity entry in the series on HeLa is recorded as “Non-Toxic”. Further, the Stability result in series [2] and in series [3] was “Unstable” throughout. Besides, the remaining at 6 h in series [5] is greater than 80%. The remaining at 6 h, 100 µM in series [6] is greater than 80%.

By IC50 is commonly meant the concentration needed to halve the response being measured. With `CC(C)C[C@@H]1NC(=O)[C@@H]2CCCN2C(=O)[C@H](CO)NC(=O)[C@H](Cc2ccccc2)NC(=O)CNC(=O)[C@@H]2CCCN2C(=O)[C@@H]2CCCN2C(=O)[C@H](CCCNC(=N)N)NC(=O)[C@H](CCCCN)NC(=O)[C@@H]2CSSC[C@H](NC1=O)C(=O)N[C@@H](Cc1ccccc1)C(=O)N1CCC[C@H]1C(=O)N[C@@H](CC(=O)O)C(=O)NCC(=O)N[C@@H](CCCNC(=N)N)C(=O)N2` (cyclo(CFPDGRCKRPPGFSPL); disulfide 1-7), in the series on HeLa, the Activity entry is listed as “Non-Toxic”. Further, the inhibition result in series [7] was “inactive”. In addition, the values for the remaining at 6 h in series [9] and in series [5] were greater than 90% and greater than 80%, respectively. Moreover, the Stability result in [2] is “Stable”; in series [3], “Unstable”. Moreover, on B1 bradykinin receptor, the IC50 came to 4040 nM. Moreover, the remaining at 6 h, 100 µM in [6] is greater than 80%.

As usually defined, the Ki is a dissociation constant, usually derived from enzyme kinetics or from competition with a known ligand. Low readings indicate a stronger hold on the target, high ones a looser hold on the target. `CC[C@H](C)[C@@H]1NC(=O)[C@@H]2CCCN2C(=O)[C@@H]2CCCN2C(=O)[C@H]([C@@H](C)CC)NC(=O)[C@H](CO)NC(=O)[C@H](CCCCN)NC(=O)[C@H]([C@@H](C)O)NC(=O)[C@@H]2CSSC[C@H](NC1=O)C(=O)N[C@@H](CCCCN)C(=O)N[C@@H](CCCNC(=N)N)C(=O)N1CCC[C@H]1C(=O)N1CCC[C@H]1C(=O)NCC(=O)N[C@@H](Cc1ccccc1)C(=O)N[C@@H](CO)C(=O)N1CCC[C@H]1C(=O)N[C@@H](CC(C)C)C(=O)N2` (cyclo(CKRPPGFSPLCTKSIPPI); disulfide 1-11): the Activity result with HeLa is on record as “Non-Toxic”; in the series with Mus musculus [1] it was 125%; in the series on Mus musculus [11] it was 71%. Also, the inhibition entry in series [7] was “Active”. The remaining at 6 h was greater than 90% in series [9] and greater than 80% in [5]. For the same compound, the concentration at 4 h in series [10] is 11.5 µM. Moreover, the Stability entry in [2] and in [3] was “Stable” throughout. Also, at B1 bradykinin receptor, the IC50 was 2000 nM. At Serine protease 1, this compound had a Ki of 5.12 nM. Also, the remaining at 6 h, 100 µM in series [6] is greater than 80%.
